Results on eleven molecules are retold here after article PMC7433031 (European journal of medicinal chemistry, 2020).

Read-outs that look alike come from different tables or passages of the source.

The subject of experiment [1] is MOLT-4 T-ALL cells. Put plainly: MOLT-4 cell viability assay. The experiment is classed as cell-based, human.
The target in experiment [2] is BCL-XL (Homo sapiens, UniProt Q07817). The experiment can be described thus: Western blot of BCL-XL protein levels in MOLT-4 cells. The experiment is classed as cell-based. As to conditions: 16 h; for BCL-XL degradation in MOLT-4 cells at 100 nM: Western blot (Figure 3). The procedure, abridged:
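MOLT-4 cells were treated for 16 h with test compound (100 nM for VHL-based, 50 nM for CRBN-based, or a concentration series for DC50). Other runs used 100 nM over a time course, or 16 h exposure followed by washout into drug-free medium. Some cells were pretreated 2 h with 10 μM pomalidomide or 1 μM MG-132. Immunoblot bands were normalized to β-actin and expressed as % remaining versus vehicle.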

The subject of experiment [3] is H146 small cell lung cancer cell line. Put plainly: H146 cell viability assay. The format is cell-based. As to conditions: Homo sapiens, NCI-H146, 48 h, read-out: IC50 48 h treatment H146. The procedure, abridged: (§1)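 NCI-H146 small-cell lung cancer and RS4;11 B-ALL cells maintained in RPMI 1640 plus 10% FBS and 1% penicillin-streptomycin. Cells seeded at 5×10⁴ to 1×10⁵ per well and treated with test compound for 48 h. Viability measured by tetrazolium-based MTS assay, with IC50 calculated from the viability data.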

In experiment [4] the test system is RS4;11 B-cell ALL cell line. The experiment can be described thus: RS4. The format is cell-based. As to conditions: Homo sapiens, RS4-11, 48 h, read-out: IC50 48 h treatment RS4;11. The procedure, abridged:
as §1

The test system of experiment [5] is human platelets. The experiment can be described thus: Human platelet viability assay. The format is cell-based. As to conditions: for IC50: Homo sapiens, Platelet, 48 h, read-out: IC50 48 h treatment Platelets. Summed up:
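Platelets were separated from purchased platelet-rich plasma in acid citrate buffer with 1 μM PGE1 and 0.2 units/mL apyrase (final). Cells were centrifuged and adjusted to 2 × 10⁸/mL in HEPES Tyrode's buffer with 10% FBS, 1 μM PGE1 and 0.2 units/mL apyrase. They were treated for 48 h, with or without a 10 μM pomalidomide block, and read by MTS. IC50 values were curve-fitted. The ratio divides platelet IC50 by 48 h MOLT-4 MTS IC50.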

Experiment [6] relates to CLL patients. Particulars: cited from earlier work.
Where [7] appears, read: Homo sapiens, MOLT-4, 48 h, read-out: IC50 48 h treatment MOLT-4.
Where [8] appears, read: Homo sapiens, MOLT-4, 48 h, read-out: IC50, reduction of MOLT-4 cell viability.
[9] abbreviates: read-out: IC50, reduction of MOLT-4 cell viability, MOLT-4 cells, 48 h treatment, means of at least three independent experiments (Tables 1-4).

Usually IC50 stands for the concentration that gives 50% inhibition.

Sequence of BCL-XL (Q07817 whole entry): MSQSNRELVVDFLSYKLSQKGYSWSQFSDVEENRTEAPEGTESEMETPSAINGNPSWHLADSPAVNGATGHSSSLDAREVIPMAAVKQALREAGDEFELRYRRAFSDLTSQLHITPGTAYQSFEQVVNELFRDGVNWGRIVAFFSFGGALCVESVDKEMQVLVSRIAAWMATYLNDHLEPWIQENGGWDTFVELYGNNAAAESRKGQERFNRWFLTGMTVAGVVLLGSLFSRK

As for `CC1(C)CCC(c2ccc(Cl)cc2)=C(CN2CCN(c3ccc(C(=O)NS(=O)(=O)c4ccc(N[C@H](CCN5CCN(C(=S)NCCOCCOCCNc6cccc7c6C(=O)N([C@@H]6CCC(=O)NC6=O)C7=O)CC5)CSc5ccccc5)c(S(=O)(=O)C(F)(F)F)c4)cc3)CC2)C1` (racemic) [Compound 11b, 4-(4-((2-(4-Chlorophenyl)-5,5-dimethylcyclohex-1-enyl)methyl)piperazin-1-yl)-N-(4-((2R)-4-(4-(2-(2-(2-(2-(2,6-dioxopiperidin-3-yl)-1,3-dioxoisoindolin-4-ylamino)ethoxy)ethoxy)ethylcarbamothioyl)piperazin-1-yl)-1-(phenylthio)butan-2-ylamino)-3-(trifluoromethylsulfonyl)phenylsulfonyl)benzamide], in experiment [1] (MOLT-4, versus 11a), the “fold decrease in potency compared to 11a” value is ~ 6 fold.

Turning to `Cc1ncsc1-c1ccc([C@H](C)NC(=O)[C@@H]2C[C@@H](O)CN2C(=O)[C@@H](NC(=O)CCOCCC(=O)N2CCN(CC[C@H](CSc3ccccc3)Nc3ccc(S(=O)(=O)NC(=O)c4ccc(N5CCN(CC6=C(c7ccc(Cl)cc7)CCC(C)(C)C6)CC5)cc4)cc3S(=O)(=O)C(F)(F)F)CC2)C(C)(C)C)cc1` [Compound 3a, (2S,4R)-1-((S)-2-(3-(3-(4-((R)-3-((4-(N-(4-(4-((4’-Chloro-4,4-dimethyl-3,4,5,6-tetrahydro-[1,1’-biphenyl]-2-yl)methyl)piperazin-1-yl)benzoyl)sulfamoyl)-2-((trifluoromethyl)sulfonyl)phenyl)amino)-4-(phenylthio)butyl)piperazin-1-yl)-3-oxopropoxy)propanamido)-3,3-dimethylbutanoyl)-4-hydroxy-N-((S)-1-(4-(4-methylthiazol-5-yl)phenyl)ethyl)pyrrolidine-2-carboxamide], the “times less potent than 1e in MOLT-4 cell viability” value in experiment [1] (MOLT-4, versus 1e) is ~ 4 times.

For `Cc1ncsc1-c1ccc([C@H](C)NC(=O)[C@@H]2C[C@@H](O)CN2C(=O)[C@@H](NC(=O)CCCCCC(=O)N(C)CC[C@H](CSc2ccccc2)Nc2ccc(S(=O)(=O)NC(=O)c3ccc(N4CCN(CC5=C(c6ccc(Cl)cc6)CCC(C)(C)C5)CC4)cc3)cc2S(=O)(=O)C(F)(F)F)C(C)(C)C)cc1` [Compound 5, N^1-((R)-3-((4-(N-(4-(4-((4’-Chloro-4,4-dimethyl-3,4,5,6-tetrahydro-[1,1’-biphenyl]-2-yl)methyl)piperazin-1-yl)benzoyl)sulfamoyl)-2-((trifluoromethyl)sulfonyl)phenyl)amino)-4-(phenylthio)butyl)-N^7-((S)-1-((2S,4R)-4-hydroxy-2-(((S)-1-(4-(4-methylthiazol-5-yl)phenyl)ethyl)carbamoyl)pyrrolidin-1-yl)-3,3-dimethyl-1-oxobutan-2-yl)-N^1-methylheptanediamide], the “BCL-XL degradation in MOLT-4 cells at 100 nM” value (from here on “BCL-XL degradation … at 100 nM”) in experiment [2] is “weak BCL-XL degradation”.

In the case of `Cc1ncsc1-c1ccc([C@H](C)NC(=O)[C@@H]2C[C@@H](O)CN2C(=O)[C@@H](NC(=O)CCCCCCN(C)CC[C@H](CSc2ccccc2)Nc2ccc(S(=O)(=O)NC(=O)c3ccc(N4CCN(CC5=C(c6ccc(Cl)cc6)CCC(C)(C)C5)CC4)cc3)cc2S(=O)(=O)C(F)(F)F)C(C)(C)C)cc1` [Compound 6c, (2S,4R)-1-((S)-2-(7-(((R)-3-((4-(N-(4-(4-((4’-Chloro-4,4-dimethyl-3,4,5,6-tetrahydro-[1,1’-biphenyl]-2-yl)methyl)piperazin-1-yl)benzoyl)sulfamoyl)-2-((trifluoromethyl)sulfonyl)phenyl)amino)-4-(phenylthio)butyl)(methyl)amino)heptanamido)-3,3-dimethylbutanoyl)-4-hydroxy-N-((S)-1-(4-(4-methylthiazol-5-yl)phenyl)ethyl)pyrrolidine-2-carboxamide], the “BCL-XL degradation … at 100 nM” value in experiment [2] is listed as “the most potent degrader among its analogs”.

For `CC1(C)CCC(c2ccc(Cl)cc2)=C(CN2CCN(c3ccc(C(=O)NS(=O)(=O)c4ccc(N[C@H](CCN5CCN(CCOCCOCCOCCNc6cccc7c6C(=O)N(C6CCC(=O)NC6=O)C7=O)CC5)CSc5ccccc5)c(S(=O)(=O)C(F)(F)F)c4)cc3)CC2)C1` (stereo partly drawn) [Compound 12c, 4-(4-((4’-Chloro-4,4-dimethyl-3,4,5,6-tetrahydro-[1,1’-biphenyl]-2-yl)methyl)piperazin-1-yl)-N-((4-(((2R)-4-(4-(2-(2-(2-(2-((2-(2,6-dioxopiperidin-3-yl)-1,3-dioxoisoindolin-4-yl)amino)ethoxy)ethoxy)ethoxy)ethyl)piperazin-1-yl)-1-(phenylthio)butan-2-yl)amino)-3-((trifluoromethyl)sulfonyl)phenyl)sulfonyl)benzamide], the IC50 in experiment [3] came out at 24.6 nM; in experiment [4], 38.5 nM; in experiment [5], 1560 nM; in experiment [1] (setting [7]), 17.3 nM; in experiment [1] (setting [8]), 17.3 nM.

In the case of `CN(CCCCCCCn1cc(COCCOCCNc2cccc3c2C(=O)N(C2CCC(=O)NC2=O)C3=O)nn1)CC[C@H](CSc1ccccc1)Nc1ccc(S(=O)(=O)NC(=O)c2ccc(N3CCN(CC4=C(c5ccc(Cl)cc5)CCC(C)(C)C4)CC3)cc2)cc1S(=O)(=O)C(F)(F)F` (stereo partly drawn) [Compound 15a, 4-(4-((4’-Chloro-4,4-dimethyl-3,4,5,6-tetrahydro-[1,1’-biphenyl]-2-yl)methyl)piperazin-1-yl)-N-((4-(((2R)-4-((7-(4-((2-(2-((2-(2,6-dioxopiperidin-3-yl)-1,3-dioxoisoindolin-4-yl)amino)ethoxy)ethoxy)methyl)-1H-1,2,3-triazol-1-yl)heptyl)(methyl)amino)-1-(phenylthio)butan-2-yl)amino)-3-((trifluoromethyl)sulfonyl)phenyl)sulfonyl)benzamide], the IC50 in experiment [3] is 61.7 nM; in experiment [4], 62.2 nM; in experiment [5], 6250 nM; in experiment [1] (setting [7]) it was 29.2 nM; in experiment [1] (setting [8]) it was 29.2 nM. Besides, the “BCL-XL degradation in MOLT-4 cells at 50 nM” value in experiment [2] (50 nM, Western blot (Figure 4)) is “better BCL-XL degraders than their amide analogs”.

`CN(CCCNc1cccc2c1C(=O)N(C1CCC(=O)NC1=O)C2=O)CC[C@H](CSc1ccccc1)Nc1ccc(S(=O)(=O)NC(=O)c2ccc(N3CCN(CC4=C(c5ccc(Cl)cc5)CCC(C)(C)C4)CC3)cc2)cc1S(=O)(=O)C(F)(F)F` (stereo partly drawn) [Compound 16a, 4-(4-((4’-Chloro-4,4-dimethyl-3,4,5,6-tetrahydro-[1,1’-biphenyl]-2-yl)methyl)piperazin-1-yl)-N-((4-(((2R)-4-((3-((2-(2,6-dioxopiperidin-3-yl)-1,3-dioxoisoindolin-4-yl)amino)propyl)(methyl)amino)-1-(phenylthio)butan-2-yl)amino)-3-((trifluoromethyl)sulfonyl)phenyl)sulfonyl)benzamide]: the IC50 in experiment [3] was found to be 70.2 nM; in experiment [4] it was 129 nM; in experiment [5] it was 3300 nM; in experiment [1] (setting [7]) it was 32.5 nM; in experiment [1] (setting [8]), 32.5 nM.

`CC1(C)CCC(CN2CCN(c3ccc(C(=O)NS(=O)(=O)c4ccc(NCC5CCOCC5)c([N+](=O)[O-])c4)c(Oc4cnc5[nH]ccc5c4)c3)CC2)=C(c2ccc(Cl)cc2)C1` [venetoclax]: in experiment [6], the complete remission rate is on record as 20% and the overall response rate is given as 71–79%.

For the molecule “(2S,4R)-1-((S)-2-(2-(2-(2-(4-((R)-3-((4-(N-(4-(4-((4’-Chloro-4,4-dimethyl-3,4,5,6-tetrahydro-[1,1’-biphenyl]-2-yl)methyl)piperazin-1-yl)benzoyl)sulfamoyl)-2-((trifluoromethyl)sulfonyl)phenyl)amino)-4-(phenylthio)butyl)piperazin-1-yl)ethoxy)ethoxy)acetamido)-3,3-dimethylbutanoyl)-4-hydroxy-N-((S)-1-(4-(4-methylthiazol-5-yl)phenyl)ethyl)pyrrolidine-2-carboxamide [Compound 4b]”, the “times less potent than 4a in reducing MOLT-4 cell viability” value in experiment [1] (MOLT-4, versus 4a) was ~ 6 times. Further, in experiment [1] (setting [9]), the IC50 was determined as 914 nM. Besides, the “BCL-XL degradation … at 100 nM” value in experiment [2] is “slightly more potent in inducing BCL-XL degradation than 4a”.

Turning to “(2S,4R)-1-((S)-2-(2-(2-(4-((R)-3-((4-(N-(4-(4-((4’-Chloro-4,4-dimethyl-3,4,5,6-tetrahydro-[1,1’-biphenyl]-2-yl)methyl)piperazin-1-yl)benzoyl)sulfamoyl)-2-((trifluoromethyl)sulfonyl)phenyl)amino)-4-(phenylthio)butyl)piperazin-1-yl)ethoxy)acetamido)-3,3-dimethylbutanoyl)-4-hydroxy-N-((S)-1-(4-(4-methylthiazol-5-yl)phenyl)ethyl)pyrrolidine-2-carboxamide [Compound 4a]”, the IC50 in experiment [1] (setting [9]) was determined as 151 nM.

Turning to “navitoclax [ABT-263, reference compound]”, in experiment [5] (MOLT-4 versus human platelets), the “selectivity for MOLT-4 cells over human platelets” value is listed as “no selectivity”. Besides, the “IC50 ratio between human platelets and MOLT-4 cells” value in experiment [5] (platelets IC50 / MOLT-4 IC50, 48 h) came out at 1.1.
